Columns and labels:
Cynomolgus monkey [1] = test: Uptake in anesthetized cynomolgus monkey occipital after 15.5 mins; assay type: ADME, organism-based, Macaca mulatta, Occipital cortex; conditions: rhesus monkey, in vivo
Outline: (§1)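 Baseline microPET scan (P4 scanner) of anesthetized cynomolgus monkeys after injection of the carbon-11 labelled nortropane tracer. Two baseline studies were run per tracer. Radioactivity was followed over time in regional brain time-activity curves.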

Cynomolgus monkey [2] = test: Uptake in anesthetized cynomolgus monkey cerebellum after 35.0 mins; assay type: ADME, organism-based, Macaca mulatta; conditions: rhesus monkey, in vivo
Outline: (§2)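 Baseline microPET (Concorde P4) regional brain time-activity curves in anesthetized cynomolgus monkey following injection of the [11C]-labelled tracer, with radioactivity followed over the scan.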

Cynomolgus monkey [3] = test: Uptake in anesthetized cynomolgus monkey midbrain after 15.5 mins; assay type: ADME, organism-based; conditions: in vivo; outline: as §1
Cynomolgus monkey [4] = test: Uptake in anesthetized cynomolgus monkey occipital after 0.5 mins; assay type: ADME, organism-based, Occipital cortex; conditions: in vivo; outline: as §1
Cynomolgus monkey [5] = test: Uptake in anesthetized cynomolgus monkey frontal after 15.5 mins; assay type: ADME, organism-based, Frontal cortex; conditions: in vivo; outline: as §1
Cynomolgus monkey [6] = test: Uptake in anesthetized cynomolgus monkey thalamus after 65.0 mins; assay type: ADME, organism-based; conditions: in vivo
Outline: (§3)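 Baseline microPET (Concorde P4) scan in anesthetized cynomolgus monkeys after injection of the carbon-11 labeled tracer, with no chase drug. Regional brain time-activity curves were followed over the scan. Tracer radiochemical purity and specific activity were determined by analytical HPLC at the time of injection.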

Cynomolgus monkey [7] = test: Uptake in anesthetized cynomolgus monkey medulla after 2.5 mins; assay type: ADME, organism-based, Medulla of organ; conditions: in vivo; outline: as §1
Cynomolgus monkey [8] = test: Uptake in anesthetized cynomolgus monkey putamen after 27.5 mins; assay type: ADME, organism-based; conditions: in vivo; outline: as §3
Cynomolgus monkey [9] = test: Uptake in anesthetized cynomolgus monkey medulla after 22.5 mins; assay type: ADME, organism-based, Medulla of organ; conditions: in vivo, 0.375 h; outline: as §1
Cynomolgus monkey [10] = test: Uptake in anesthetized cynomolgus monkey frontal after 45.0 mins; assay type: ADME, organism-based, Frontal cortex; conditions: in vivo, 0.75 h; outline: as §1
Cynomolgus monkey [11] = test: Uptake in anesthetized cynomolgus monkey pons after 1.5 mins; assay type: ADME, organism-based, Macaca mulatta; conditions: rhesus monkey, in vivo, 0.025 h; outline: as §1
Cynomolgus monkey [12] = test: Ratio of uptake in occipital to cerebellum of anesthetized cynomolgus monkey after 85 mins; assay type: ADME, organism-based; conditions: in vivo
Outline: (§4)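 Baseline microPET (Concorde P4) in anesthetized cynomolgus monkey after injection of the [11C]-labelled tracer. Regional time-activity curves were taken, and each region's uptake was divided by cerebellum uptake (low-SERT reference) at 65, 85 and 105 min postinjection.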

Cynomolgus monkey [13] = test: Ratio of uptake in pons to cerebellum of anesthetized cynomolgus monkey after 105 mins; assay type: ADME, organism-based; conditions: in vivo, 1.75 h; outline: as §4
Cynomolgus monkey [14] = test: Uptake in anesthetized cynomolgus monkey medulla after 35.0 mins; assay type: ADME, organism-based, Medulla of organ; conditions: in vivo; outline: as §1
Cynomolgus monkey [15] = test: Uptake in anesthetized cynomolgus monkey occipital after 85.0 mins; assay type: ADME, organism-based, Macaca mulatta, Occipital cortex; conditions: rhesus monkey, in vivo; outline: as §1
Cynomolgus monkey [16] = test: Uptake in anesthetized cynomolgus monkey putamen after 3.5 mins; assay type: ADME, organism-based; conditions: in vivo; outline: as §3
Cynomolgus monkey [17] = test: Uptake in anesthetized cynomolgus monkey midbrain after 6.5 mins; assay type: ADME, organism-based; conditions: in vivo; outline: as §1
Cynomolgus monkey [18] = test: Uptake in anesthetized cynomolgus monkey frontal after 22.5 mins; assay type: ADME, organism-based, Frontal cortex; conditions: in vivo, 0.375 h; outline: as §1
Cynomolgus monkey [19] = test: Ratio of uptake in occipital to cerebellum of anesthetized cynomolgus monkey after 65 mins; assay type: ADME, organism-based; conditions: in vivo; outline: as §4
Cynomolgus monkey [20] = test: Ratio of uptake in thalamus to cerebellum of anesthetized cynomolgus monkey after 105 mins; assay type: ADME, organism-based; conditions: in vivo, 1.75 h; outline: as §4
Cynomolgus monkey [21] = test: Uptake in anesthetized cynomolgus monkey medulla after 115.0 mins; assay type: ADME, organism-based, Medulla of organ; conditions: in vivo; outline: as §1
Cynomolgus monkey [22] = test: Ratio of uptake in thalamus to cerebellum of anesthetized cynomolgus monkey after 85 mins; assay type: ADME, organism-based; conditions: in vivo; outline: as §4
Cynomolgus monkey [23] = test: Uptake in anesthetized cynomolgus monkey caudate after 115.0 mins; assay type: ADME, organism-based, Caudate nucleus; conditions: in vivo; outline: as §2
Cynomolgus monkey [24] = test: Uptake in anesthetized cynomolgus monkey midbrain after 0.5 mins; assay type: ADME, organism-based; conditions: in vivo; outline: as §1
Cynomolgus monkey [25] = test: Uptake in anesthetized cynomolgus monkey caudate after 0.5 mins; assay type: ADME, organism-based, Caudate nucleus; conditions: in vivo; outline: as §2
Cynomolgus monkey [26] = test: Uptake in anesthetized cynomolgus monkey cerebellum after 115.0 mins; assay type: ADME, organism-based; conditions: in vivo; outline: as §2
Cynomolgus monkey [27] = test: Uptake in anesthetized cynomolgus monkey cerebellum after 2.5 mins; assay type: ADME, organism-based, Macaca mulatta; conditions: rhesus monkey, in vivo; outline: as §2
Cynomolgus monkey [28] = test: Uptake in anesthetized cynomolgus monkey putamen after 85.0 mins; assay type: ADME, organism-based; conditions: in vivo; outline: as §3
Cynomolgus monkey [29] = test: Uptake in anesthetized cynomolgus monkey cerebellum after 1.5 mins; assay type: ADME, organism-based; conditions: in vivo, 0.025 h; outline: as §2
Cynomolgus monkey [30] = test: Uptake in anesthetized cynomolgus monkey occipital after 4.5 mins; assay type: ADME, organism-based, Occipital cortex; conditions: in vivo, 0.075 h; outline: as §1
Cynomolgus monkey [31] = test: Uptake in anesthetized cynomolgus monkey medulla after 15.5 mins; assay type: ADME, organism-based, Medulla of organ; conditions: in vivo; outline: as §1
Cynomolgus monkey [32] = test: Uptake in anesthetized cynomolgus monkey medulla after 75.0 mins; assay type: ADME, organism-based, Medulla of organ; conditions: in vivo, 1.25 h; outline: as §1
Cynomolgus monkey [33] = test: Uptake in anesthetized cynomolgus monkey medulla after 65.0 mins; assay type: ADME, organism-based, Medulla of organ; conditions: in vivo; outline: as §1
Cynomolgus monkey [34] = test: Uptake in anesthetized cynomolgus monkey medulla after 105.0 mins; assay type: ADME, organism-based, Medulla of organ; conditions: in vivo, 1.75 h; outline: as §1

Compound: [11CH3]OC(=O)[C@@H]1C2CCC(C[C@@H]1c1cccc(/C=C/I)c1)N2 (some centres undefined)
- Drug uptake (Cynomolgus monkey [1]): 4.69
- Drug uptake (Cynomolgus monkey [2]): 5.42
- Drug uptake (Cynomolgus monkey [3]): 6.42
- Drug uptake (Cynomolgus monkey [4]): 0.01
- Drug uptake (Cynomolgus monkey [5]): 3.69
- Drug uptake (Cynomolgus monkey [6]): 6.9
- Drug uptake (Cynomolgus monkey [7]): 1.4
- Drug uptake (Cynomolgus monkey [8]): 6.94
- Drug uptake (Cynomolgus monkey [9]): 6.95
- Drug uptake (Cynomolgus monkey [10]): 4.13
- Drug uptake (Cynomolgus monkey [11]): 0.29
- Ratio (Cynomolgus monkey [12]): 1
- Ratio (Cynomolgus monkey [13]): 1.8
- Drug uptake (Cynomolgus monkey [14]): 7.36
- Drug uptake (Cynomolgus monkey [15]): 4
- Drug uptake (Cynomolgus monkey [16]): 2.12
- Drug uptake (Cynomolgus monkey [17]): 4.97
- Drug uptake (Cynomolgus monkey [18]): 4.03
- Ratio (Cynomolgus monkey [19]): 0.9
- Ratio (Cynomolgus monkey [20]): 2.1
- Drug uptake (Cynomolgus monkey [21]): 6.11
- Ratio (Cynomolgus monkey [22]): 1.8
- Drug uptake (Cynomolgus monkey [23]): 4.84
- Drug uptake (Cynomolgus monkey [24]): 0.01
- Drug uptake (Cynomolgus monkey [25]): 0.01
- Drug uptake (Cynomolgus monkey [26]): 3.05
- Drug uptake (Cynomolgus monkey [27]): 1.2
- Drug uptake (Cynomolgus monkey [28]): 6.58
- Drug uptake (Cynomolgus monkey [29]): 0.38
- Drug uptake (Cynomolgus monkey [30]): 2.44
- Drug uptake (Cynomolgus monkey [31]): 6.72
- Drug uptake (Cynomolgus monkey [32]): 6.9
- Drug uptake (Cynomolgus monkey [33]): 6.94
- Drug uptake (Cynomolgus monkey [34]): 6.25
